Source: ChEMBL document CHEMBL1127860, “Design, synthesis, X-ray analysis, and dopamine receptor-modulating activity of mimics of the "C5" hydrogen-bonded conformation in the peptidomimetic 2-oxo-3(R)-[(2(S)-pyrrolidinylcarbonyl)amino]-1- pyrrolidineacetamide” (J Med Chem, 1994)

Legend:
[1] = target: D(2) dopamine receptor (Bos taurus) (UniProt P20288); experiment: Binding towards dopamine D2 receptor using [3H]spiroperidol in presence of (Gpp(NH)p)
[2] = Ratio of Rh and RL Inhibitor constants in presence of (Gpp(NH)p)
[3] = Ratio of Rh and RL Inhibitor constants in absence of (Gpp(NH)p)
[4] = target: D(2) dopamine receptor (Bos taurus) (UniProt P20288); experiment: Percentage of sites in low affinity form for the agonist in the presence of (Gpp(NH)p); assay type: functional
[5] = target: D(2) dopamine receptor (Bos taurus) (UniProt P20288); experiment: Percentage of sites in high affinity form for the agonist in the absence of (Gpp(NH)p; assay type: functional
[6] = target: D(2) dopamine receptor (Bos taurus) (UniProt P20288); experiment: Tested for the ability to enhance the binding of the dopamine D2 receptor agonist N-propylnorapomorphine (NPA) in the absence of (Gpp(NH)p)
Method in brief: (§1)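 High-affinity [³H]NPA (0.05 nM) binding to bovine striatal membranes, 1 h at 22 °C, then GF/B filtration. Compound at 1, 10 or 100 nM, either with 100 μM Gpp(NH)p added directly or after a 2 h, 4 °C preincubation with Gpp(NH)p and washing. Expressed as % of maximal specific binding in Gpp(NH)p-free membranes. Mean ± SEM of five experiments.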

[7] = target: D(2) dopamine receptor (Bos taurus) (UniProt P20288); experiment: Tested for the ability to enhance the binding of the dopamine D2 receptor agonist N-propylnorapomorphine (NPA) in the presence of (Gpp(NH)p); method in brief: as §1
[8] = target: D(2) dopamine receptor (Bos taurus) (UniProt P20288); experiment: Binding towards dopamine D2 receptor using [3H]spiroperidol in the absence of (Gpp(NH)p)
[9] = target: D(2) dopamine receptor (Bos taurus) (UniProt P20288); experiment: Percentage of sites in high affinity form for the agonist in the presence of (Gpp(NH)p); assay type: functional
[10] = target: D(2) dopamine receptor (Bos taurus) (UniProt P20288); experiment: Percentage of sites in low affinity form for the agonist in the absence of (Gpp(NH)p); assay type: functional
[11] = target: D(2) dopamine receptor (Bos taurus) (UniProt P20288)
[12] = target: D(2) dopamine receptor (Bos taurus) (UniProt P20288); remark: listed apart in the source

Sequence of D(2) dopamine receptor (Bos taurus) (P20288 whole entry): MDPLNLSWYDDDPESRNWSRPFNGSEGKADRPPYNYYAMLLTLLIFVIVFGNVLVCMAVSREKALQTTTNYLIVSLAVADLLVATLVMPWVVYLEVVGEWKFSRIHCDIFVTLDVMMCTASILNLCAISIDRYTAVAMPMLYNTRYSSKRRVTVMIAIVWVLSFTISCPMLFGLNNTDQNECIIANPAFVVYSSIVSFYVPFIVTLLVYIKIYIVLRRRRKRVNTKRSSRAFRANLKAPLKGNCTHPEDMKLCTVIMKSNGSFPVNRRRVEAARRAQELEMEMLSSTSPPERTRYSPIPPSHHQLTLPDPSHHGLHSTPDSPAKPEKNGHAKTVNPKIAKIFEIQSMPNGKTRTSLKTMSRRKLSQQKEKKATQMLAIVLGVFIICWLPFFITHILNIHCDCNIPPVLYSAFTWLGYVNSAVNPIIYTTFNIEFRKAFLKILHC

KH [1] [nM]	Ratio [2]	Ratio [3]	RL [4] [%]	RH [5] [%]	KL [6] [nM]	KL [7] [nM]	KH [8] [nM]	RH [9] [%]	RL [10] [%]	KL [11] [nM]	KL [12] [nM]	SMILES
0.07	0.56	1.91	64	65	61	77	0.03	36	34			CC1(C)N2CCC[C@H]2C(=O)N1[C@@H]1CCN(CC(N)=O)C1=O
0.05	0.71	1.97	59	65			0.02	42	33	56	64	NC(=O)CN1CC[C@@H](N2CC(=O)N3CCC[C@H]3C2=O)C1=O
